Laboratory results as given in ChEMBL document CHEMBL1255436, “Peptide fragments of a beta-defensin derivative with potent bactericidal activity” (Antimicrob Agents Chemother, 2010).
Values after ≈ are worked out from the molar mass of the structure shown. Active and inactive are the calls of the source. No cut-off for these calls is given here.

Assays:
[1] = test system: Staphylococcus aureus; assay: Antimicrobial activity against Staphylococcus aureus ATCC 25923 after 3 hrs by bactericidal assay; type: functional; conditions: ATCC 25923, 3 h
Outline: (§1)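 Mid-log cultures grown in Iso-Sensitest broth, diluted to 1 × 10⁶–5 × 10⁶ CFU/ml in 10 mM potassium phosphate with 1% (vol/vol) Iso-Sensitest broth, pH 7.4. Peptides (monomer made by 10 mM DTT reduction overnight at room temperature, or dimer; oxidation state checked by MS) are incubated with 100 μl cells at 37°C for 3 h. Tenfold dilutions are plated and CFU counted next day. MBC is >99.99% killing, in duplicate on three occasions, taken as the mean. Mann-Whitney U test.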

[2] = test system: Escherichia coli; assay: Antimicrobial activity against Escherichia coli ATCC 25922 after 3 hrs by bactericidal assay; type: functional; conditions: ATCC 25922, 3 h; outline: as §1
[3] = test system: Pseudomonas aeruginosa; assay: Antimicrobial activity against Pseudomonas aeruginosa PAO1 after 3 hrs by bactericidal assay; type: functional; conditions: PAO1, 3 h; outline: as §1
[4] = test system: Enterococcus faecalis; assay: Antimicrobial activity against Enterococcus faecalis ATCC 700802 after 3 hrs by bactericidal assay; type: functional; conditions: ATCC 700802, 3 h; outline: as §1
[5] = test system: Burkholderia cenocepacia; assay: Antimicrobial activity against Burkholderia cenocepacia J2315 after 3 hrs by bactericidal assay; type: functional; conditions: J2315, 3 h
[6] = test system: Acinetobacter baumannii; assay: Antimicrobial activity against Acinetobacter baumannii ATCC 19606 after 3 hrs by bactericidal assay; type: functional; conditions: ATCC 19606 = CIP 70.34 = JCM 6841, 3 h; outline: as §1
[7] = test system: Staphylococcus aureus; assay: Antibacterial activity against methicillin-resistant Staphylococcus aureus J2918 after 3 hrs by bactericidal assay; type: functional; conditions: J2918, 3 h; outline: as §1
[8] = test system: Pseudomonas aeruginosa; assay: Antimicrobial activity against Pseudomonas aeruginosa PAO1 after 3 hrs by bactericidal assay in presence of 200 mM NaCl; type: functional, organism-based
Outline: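 Mid-log P. aeruginosa was grown in Iso-Sensitest broth and diluted in 10 mM potassium phosphate with 1% broth, pH 7.4, with sodium chloride added. Peptide dilutions were incubated with 1 × 10⁵ to 5 × 10⁵ CFU per 100 μl at 37°C for 3 h, then CFU were plated. MBC is >99.99% kill, the mean of duplicates from three independent runs.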

[9] = test system: Pseudomonas aeruginosa; assay: Antimicrobial activity against Pseudomonas aeruginosa PAO1 at 20 uM; type: functional, organism-based
[10] = test system: Staphylococcus aureus; assay: Antimicrobial activity against Staphylococcus aureus ATCC 25923 at 20 uM; type: functional, organism-based
[11] = test system: Staphylococcus aureus; assay: Stability of the compound in Staphylococcus aureus ATCC 25923 after 4 hrs by LC-MS analysis; type: ADME, organism-based
Outline: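 Peptide is incubated with S. aureus ATCC 25923 for 4 h. Peptide integrity is then assessed by LC-MS as peak area relative to the sample before incubation.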

[12] = test system: Pseudomonas aeruginosa; assay: Antimicrobial activity against Pseudomonas aeruginosa PAO1 assessed as bacterial killing at 16.5 uM after 3 hrs by bactericidal assay; type: functional, organism-based
[13] = test system: Pseudomonas aeruginosa; assay: Antimicrobial activity against Pseudomonas aeruginosa PAO1 after 3 hrs by bactericidal assay in presence of 10 mM NaCl; type: functional; conditions: PAO1, 3 h
Outline: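 P. aeruginosa PAO1 at mid-log in Iso-Sensitest broth, diluted to 1 × 10⁶–5 × 10⁶ CFU/ml in 10 mM potassium phosphate/1% Iso-Sensitest broth, pH 7.4, with 10 mM NaCl added. Dimeric peptides are incubated with 100 μl cells at 37°C for 3 h, then plated as tenfold dilutions with CFU counted next day. MBC is >99.99% killing, from duplicates on three occasions. Mann-Whitney U test.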

Compound | MBC [1] [µg/mL] | MBC [2] [µg/mL] | MBC [3] [µg/mL] | MBC [4] [µg/mL] | MBC [5] [µg/mL] | MBC [6] [µg/mL] | MBC [7] [µg/mL] | Activity [8] | Activity [9] | Activity [10] | Stability [11] | Activity [12] | MBC [13] [µM]
CC[C@H](C)[C@@H]1NC(=O)[C@H](CCC(N)=O)NC(=O)[C@H](CCC(=O)O)NC(=O)[C@H](CCC(=O)O)NC(=O)[C@H](CCCCN)NC(=O)CNC(=O)[C@H](CC(C)C)NC(=O)[C@@H]2CSSC[C@@H](C(=O)N[C@@H](CCCNC(=N)N)C(=O)N[C@@H](CCCCN)C(=O)N[C@@H](CCCCN)C(=O)N[C@@H](CCCCN)C(=O)O)NC(=O)[C@@H]3CSSC[C@H](NC(=O)[C@H](Cc4ccccc4)NC(=O)[C@H](Cc4ccccc4)NC(=O)[C@H](CCCCN)NC(=O)[C@H](CCCNC(=N)N)NC(=O)[C@H](CC(C)C)NC(=O)[C@@H](NC(=O)[C@H](CCCCN)NC(=O)[C@@H]4CCCN4C(=O)[C@H](CC(C)C)NC(=O)[C@@H](N)Cc4ccccc4)[C@H](C)O)C(=O)N[C@@H](CCCNC(=N)N)C(=O)N[C@@H]([C@@H](C)CC)C(=O)N[C@@H](CCCNC(=N)N)C(=O)NCC(=O)NCC(=O)N[C@@H](CCCNC(=N)N)C(=O)N[C@@H](CSSC[C@H](NC(=O)[C@H](CCCNC(=N)N)NC(=O)CNC1=O)C(=O)N[C@@H](CO)C(=O)N[C@@H](CC(N)=O)C(=O)N[C@@H](CO)C(=O)NCC(=O)N[C@@H](CCCNC(=N)N)C(=O)N[C@@H](CCCCN)C(=O)N3)C(=O)N[C@@H](C)C(=O)N[C@@H](C(C)C)C(=O)N[C@@H](CC(C)C)C(=O)N[C@@H](CC(N)=O)C(=O)N2 | 1 (≈ 0.193 µM) | > 205 | 0.3 (≈ 0.0579 µM) | 1.2 (≈ 0.231 µM) | 0.6 (≈ 0.116 µM) | 0.3 (≈ 0.0579 µM) | > 48 |  |  |  |  |  | 
H-RGGRAAVLNA-OH | > 22 | 9.6 | 1.2 | > 48 | 38.6 | > 205 | 1.2 |  |  |  |  |  | 
CC(C)C[C@H](NC(=O)[C@@H](NC(=O)[C@H](CCCCN)NC(=O)[C@@H]1CCCN1C(=O)[C@H](CC(C)C)NC(=O)[C@@H](N)Cc1ccccc1)[C@H](C)O)C(=O)N[C@@H](CCCNC(=N)N)C(=O)N[C@@H](CCCCN)C(=O)N[C@@H](Cc1ccccc1)C(=O)N[C@@H](Cc1ccccc1)C(=O)O | 1.2 (≈ 0.925 µM) | 3 (≈ 2.31 µM) | 1.3 (≈ 1 µM) | 1.2 (≈ 0.925 µM) | > 48 | 0.75 (≈ 0.578 µM) | 2.4 (≈ 1.85 µM) | Active |  |  |  |  | 
H-RIRGGRAAVLNA-OH |  |  |  |  |  |  |  |  | inactive | inactive |  |  | 
H-RIRGGRAAVLNALGKEEQIGRASNSGRKCARKKK-OH | 5.9 | > 10 | 1.7 | > 5 |  | 2.5 | > 10 |  |  |  |  |  | 
H-LRKFFARIRGGR-OH | 12.1 |  |  | > 22 | 16.5 | 19 | 7.1 | Active |  |  |  |  | 
CC[C@H](C)[C@H](NC(=O)[C@H](CCC(N)=O)NC(=O)[C@H](CCC(=O)O)NC(=O)[C@H](CCC(=O)O)NC(=O)[C@H](CCCCN)NC(=O)CNC(=O)[C@H](CC(C)C)NC(=O)[C@H](C)NC(=O)[C@H](CC(N)=O)NC(=O)[C@H](CC(C)C)NC(=O)[C@@H](NC(=O)[C@H](C)NC(=O)[C@H](C)NC(=O)[C@H](CCCNC(=N)N)NC(=O)CNC(=O)CNC(=O)[C@H](CCCNC(=N)N)NC(=O)[C@H](NC(=O)[C@H](CCCNC(=N)N)NC(=O)[C@H](C)NC(=O)[C@H](Cc1ccccc1)NC(=O)[C@H](Cc1ccccc1)NC(=O)[C@H](CCCCN)NC(=O)[C@H](CCCNC(=N)N)NC(=O)[C@@H](N)CC(C)C)[C@@H](C)CC)C(C)C)C(=O)NCC(=O)N[C@@H](CCCNC(=N)N)C(=O)N[C@@H](C)C(=O)N[C@@H](CO)C(=O)N[C@@H](CC(N)=O)C(=O)N[C@@H](CO)C(=O)NCC(=O)N[C@@H](CCCNC(=N)N)C(=O)N[C@@H](CCCCN)C(=O)N[C@@H](CS)C(=O)N[C@@H](C)C(=O)N[C@@H](CCCNC(=N)N)C(=O)N[C@@H](CCCCN)C(=O)N[C@@H](CCCCN)C(=O)N[C@@H](CCCCN)C(=O)O | 1.4 (≈ 0.315 µM) | 2.5 (≈ 0.563 µM) | 0.7 (≈ 0.158 µM) | 1.25 (≈ 0.281 µM) |  |  | 2.5 (≈ 0.563 µM) | Active |  |  |  |  | 
H-GGRAAVLNALGKEEQIGRASNSGRKCARKKK-OH | > 15.2 | > 10 | > 15.2 | > 5 |  | > 10 | > 10 |  |  |  | Stable | inactive | 
H-AAVLNA-OH | > 83.5 |  | > 83.5 |  |  |  |  |  |  |  |  |  | 
H-IRGGRAAVLNALGKEEQIGRAS-OH | > 48 | 38.6 | 1.2 | 4.8 | > 205 | 2.4 | > 22 |  |  |  |  |  | 
H-LGKEEQIGRASNSGRKCARKKK-OH | 1.2 |  | > 33 | 0.6 | > 22 | > 48 | > 205 |  |  |  |  |  | 
CC[C@H](C)[C@H](NC(=O)[C@H](CCCNC(=N)N)NC(=O)[C@H](C)NC(=O)[C@H](Cc1ccccc1)NC(=O)[C@H](Cc1ccccc1)NC(=O)[C@H](CCCCN)NC(=O)[C@H](CCCNC(=N)N)NC(=O)[C@H](CC(C)C)NC(=O)[C@@H](NC(=O)[C@H](CCCCN)NC(=O)[C@@H]1CCCN1C(=O)[C@H](CC(C)C)NC(=O)[C@@H](N)Cc1ccccc1)[C@H](C)O)C(=O)N[C@@H](CCCNC(=N)N)C(=O)NCC(=O)NCC(=O)N[C@@H](CCCNC(=N)N)C(=O)N[C@@H](C)C(=O)N[C@@H](C)C(=O)N[C@H](C(=O)N[C@@H](CC(C)C)C(=O)N[C@@H](CC(N)=O)C(=O)N[C@@H](C)C(=O)O)C(C)C | > 205 | > 20 | > 48 | > 20 | > 20 | > 22 | > 40 |  |  |  |  |  | 
H-FFARIRGGRAAVLNALGKEEQIGRASNSGRKCARKKK-OH | 1.5 | 10 | 1.1 | 1.9 |  | 2.9 | 2.2 |  |  |  |  |  | 10
H-AAVLNALGKEEQIGRASNSGRKCARKKK-OH | > 16.5 | > 10 | > 16.5 | > 5 |  | > 10 | > 10 |  |  |  |  |  | 
